Test results published in ChEMBL document CHEMBL1124291, “New actinomycin D analogues as superior chemotherapeutic agents against primary and advanced colon tumors and colon xenografts in nude mice” (J Med Chem, 1988).
Starred links: 1 amine or outer side, 2 acyl side, 3 side chain; linkers in the order of their positions; H or OH if unused. Positions of bridges follow the written chain, without caps; N, C: chain ends. Non-standard residues stand in square brackets, D forms with d. Residues, ends and D or L forms follow the SMILES beside them. Chains are numbered I, II in the order given. Actinocin(9to1) = Cc1c2oc3c(C)ccc(C(=O)[*:1])c3nc-2c(C(=O)[*:2])c(N)c1=O; NMeV = CN[C@H](C(=O)O)C(C)C; Sar = CNCC(=O)O

Experiments:
B16 [1] = test: In vivo antitumor activity against B16 melanoma cells at a optimal dose 300 ug/Kg /inj measured as %ILS (%increase life span); format: functional; conditions: Mus musculus
Method in brief: (§1)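 BDF1 mice in groups of nine were implanted ip on day 0 with 0.2 mL of 1:5 (w/v) B16 melanoma brei; drugs were given ip. Survival is reported as median survival time in days with range, and as %ILS, with survivors counted on day 65 out of total injected.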

B16 [2] = test: In vivo antitumor activity against B16 melanoma cells at dose 300 ug/Kg /inj measured as Mean survival time (MST); format: functional, Mus musculus; method in brief: as §1
Rattus norvegicus [3] = organism: Rattus norvegicus; test: DNA-cleaving ability expressed as % of closed circular pBR322 DNA cleaved at 10 uM conc; format: functional
Method in brief: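 pBR322 DNA (200 μM nucleotides) in 10 mM Tris·HCl pH 7.8 and 50 mM NaCl, with 4 mM Na₂S₂O₄ and 100 μM FeCl₂. Incubated with drug for 1 h at 20 °C, kept air-saturated. Supercoiled and open-circular forms were separated by agarose gel electrophoresis, stained with ethidium bromide and quantitated by densitometry. % cleaved was calculated from the open- and closed-circular amounts.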

MC-38 [4] = test: Activity against advanced carcinoma C38 Tumor in CDF1 Mice at dose 0.45 mg/kg measured as % inhibition of tumor; format: functional; conditions: Mus musculus
P388 [5] = test: Antitumor activity in P388/S(AMD sensitive) in male BDF1 mice measured as optimal dose at dose 0.075-2.5 mg/kg/injection, ip
MC-38 [6] = test: Number of toxic deaths/number of mice in a group of non tumored mice treated in parallel with the tumor-bearing mice and observed for 100 days at a dose 0.30 mg/Kg; value given as 0/9; format: functional, Mus musculus
Method in brief: (§2)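 Non-tumored CDF1 mice were treated in parallel with colon 38 tumor-bearing mice: iv injections on days 1, 5 and 9, groups of nine. Deaths were counted over 100 days of observation and reported as toxic deaths / mice in group.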

MC-38 [7] = test: Activity against advanced carcinoma C38 Tumor in CDF1 Mice at dose 0.075 mg/kg measured as % inhibition of tumor; format: functional; conditions: Mus musculus
MC-38 [8] = test: Mean survival time of treated /untreated group x100. (number of over 100-day survivors/ number of total mice in the group) at a dose 0.60 mg/kg; format: functional, Mus musculus; conditions: dose 0.6 mg/kg
Method in brief: (§3)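 CDF1 mice were implanted sc on day 0 with colon 38 adenocarcinoma fragments (70 mg) and given iv drug on days 1, 5 and 9. %T/C = median survival of treated / untreated × 100. Number of mice surviving over 100 days / group total is given in parentheses.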

P388 [9] = test: 50% inhibition of incorporation of precursor [3H]thymidine into DNA P388 cell lines; format: functional, cell-based; conditions: Mus musculus, P388, 2 h
Rattus norvegicus [10] = organism: Rattus norvegicus; test: The formation of adrenochrome from epinephrine in the absence of SOD(super oxide dismutase); format: functional
Method in brief: (§4)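 Drug-stimulated superoxide generation with rat liver microsomal enzymes and NADPH as cofactor. NADPH oxidation was read at 340 nm. Adrenochrome formed from epinephrine was read at 480 nm, with or without superoxide dismutase. % stimulation = [(drug-stimulated rate − basal rate)/basal rate] × 100. Values are mean ± standard error of triplicate analyses.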

Rattus norvegicus [11] = organism: Rattus norvegicus; test: The formation of adrenochrome from epinephrine in the presence of SOD(super oxide dismutase); + denotes ' Inhibited'; format: functional; method in brief: as §4
Rattus norvegicus [12] = organism: Rattus norvegicus; test: Percent of the unconverted metabolite from incubation mixture containing rat microsomes; format: functional
Method in brief: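 Tritiated analogues were incubated with two systems. (T) sonicated P388 cell homogenates, 37 °C for 16 h. (M) liver microsomes from phenobarbital-induced rats, 6 h with an NADPH-generating system (glucose-6-phosphate dehydrogenase plus glucose 6-phosphate). Metabolites and water-soluble conjugates were isolated, separated by HPLC and expressed as percentages.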

MC-38 [13] = test: Mean survival time of treated /untreategroup x100. (number of over 100-day survivors/ number of total mice in the group) at a dose 0.15 mg/kg; format: functional, Mus musculus; method in brief: as §3
P388 [14] = test: Antitumor activity in P388/ADR (adriamycin resistant), in male BDF1 mice measured as optimal dose at dose
MC-38 [15] = test: Number of toxic deaths/number of mice in a group of non tumored mice treated in parallel with the tumor-bearing mice and observed for 100 days at a dose 0.45 mg/Kg; value given as 1/9; format: toxicity; conditions: mouse, in vivo, 2400 h; method in brief: as §2
MC-38 [16] = test: Activity against advanced carcinoma C38 Tumor in CDF1 Mice at dose 0.60 mg/kg measured as % inhibition of tumor; format: functional; conditions: Mus musculus
pBR322 plasmid DNA = test: DNA-cleaving ability expressed as % of closed circular pBR322 DNA cleaved at 100 uM conc
MC-38 [17] = test: Number of toxic deaths/number of mice in a group of non tumored mice treated in parallel with the tumor-bearing mice and observed for 100 days at a dose 0.60 mg/Kg; value given as 4/9; format: toxicity; conditions: mouse, in vivo, 0.6 mg/kg, 2400 h; method in brief: as §2
HT-29 [18] = test: 50% inhibition of incorporationf precursor [3H]thymidine into RNA HT-29 cell lines; format: functional, cell-based; conditions: Homo sapiens, HT-29, 2 h; in the assay text read “[14C]uridine” for “[3H]thymidine”
Method in brief: (§5)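 HT-29 colon carcinoma monolayers, 10^4 cells per well, five wells per concentration. Drug exposure lasted 2 h, with [³H]thymidine and [2-¹⁴C]uridine (0.5 μCi each) added for the last hour. Cells were washed, trypsinized, counted and precipitated onto glass-fiber filters with 10% TCA. Acid-precipitable radioactivity was measured. IC50 is the concentration inhibiting 50% of incorporation; data are averages of replicate experiments.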

Rattus norvegicus [19] = organism: Rattus norvegicus; test: Stimulation of NADPH oxidation in the presence of rat liver microsomes; format: functional; method in brief: as §4
B16 [20] = test: In vivo Antitumor activity against B16 melanoma cells at dose 250 ug/Kg /inj measured as Mean survival time (MST); format: functional, Mus musculus; method in brief: as §1
P388 (Mus musculus) = test: Percent of the unconverted metabolite from incubation mixture containing tumor cell homogenate(T)
P388 [21] = test: 50% inhibition of incorporation precursor [14C]uridine into RNA P388 cell lines; format: functional, cell-based; conditions: Mus musculus
MC-38 [22] = test: Mean survival time of treated /untreategroup x100. (number of over 100-day survivors/ number of total mice in the group) at a dose 0.45 mg/kg; format: functional, Mus musculus; method in brief: as §3
B16 [23] = test: In vivo Antitumor activity against B16 melanoma cells at a optimal dose measured as %ILS (%increase life span); format: functional, Mus musculus; method in brief: as §1
MC-38 [24] = test: Number of toxic deaths/number of mice in a group of non tumored mice treated in parallel with the tumor-bearing mice and observed for 100 days at a dose 0.15 mg/Kg; value given as 1/9; format: toxicity; conditions: mouse, in vivo, 2400 h; method in brief: as §2
MC-38 [25] = test: Number of toxic deaths/number of mice in a group of non tumored mice treated in parallel with the tumor-bearing mice and observed for 100 days at a dose 0.075 mg/Kg; value given as 0/9; format: functional, Mus musculus; method in brief: as §2
MC-38 [26] = test: Activity against advanced carcinoma C38 Tumor in CDF1 Mice at dose 0.15 mg/kg measured as % inhibition of tumor; format: functional; conditions: Mus musculus
HT-29 [27] = test: 50% inhibition of incorporationf precursor [3H]thymidine into DNA HT-29 cell lines; format: functional, cell-based; conditions: Homo sapiens, HT-29, 2 h; method in brief: as §5
MC-38 [28] = test: Activity against advanced carcinoma C38 Tumor in CDF1 Mice at dose 0.30 mg/kg measured as % inhibition of tumor; format: functional; conditions: Mus musculus
MC-38 [29] = test: Mean survival time of treated /untreategroup x100. (number of over 100-day survivors/ number of total mice in the group) at a dose 0.30 mg/kg; format: functional, Mus musculus; conditions: dose 0.3 mg/kg; method in brief: as §3
MC-38 [30] = test: Mean survival time of treated /untreategroup x100. (number of over 100-day survivors/ number of total mice in the group) at a dose 0.075 mg/kg; format: functional, Mus musculus; method in brief: as §3
P388 [31] = test: Antitumor activity against P388/S (AMD sensitive) in male BDF1 mice measured as optimal dose at dose 1.0-5.0 mg/Kg/inj, ip
P388 [32] = test: Antitumor activity against P388/ADR (adriamycin resistant), in male BDF1 mice measured as optimal dose at dose 1.0-5.0 mg/Kg/inj, ip

## Cc1nc2c(C(=O)N[C@@H]3C(=O)N[C@H](C(C)C)C(=O)N4CCC[C@H]4C(=O)N(C)CC(=O)N(C)[C@@H](C(C)C)C(=O)O[C@@H]3C)c3nc4c(C(=O)N[C@@H]5C(=O)N[C@H](C(C)C)C(=O)N6CCC[C@H]6C(=O)N(C)CC(=O)N(C)[C@@H](C(C)C)C(=O)O[C@@H]5C)c(N)c(=O)c(C)c-4oc3c(C)c2o1
B16 [1]
  ILS at 0.3 mg/kg: 124%
B16 [2]
  MST: 65

## Cc1c2oc3c(C)ccc(C(=O)N[C@@H]4C(=O)N[C@H](C(C)C)C(=O)N5CCC[C@H]5C(=O)N(C)CC(=O)N(C)[C@@H](C(C)C)C(=O)O[C@@H]4C)c3nc-2c(C(=O)N[C@@H]2C(=O)N[C@H](C(C)C)C(=O)N3CCC[C@H]3C(=O)N(C)CC(=O)N(C)[C@@H](C(C)C)C(=O)O[C@@H]2C)c(N)c1=O [DACTINOMYCIN] (I: T[dV]P[Sar][NMeV] / II: T[dV]P[Sar][NMeV]; ester I:1-I:C, II:1-II:C; linker I:N-II:N via Actinocin(9to1))
Rattus norvegicus [3]
  Activity: 10%
MC-38 [4]
  inhibition in vivo at 0.45 mg/kg: 83%
P388 [5]
  optimal dose: 0.25 mg/kg
MC-38 [6]
  Toxic deaths: 0
MC-38 [7]
  inhibition in vivo at 0.075 mg/kg: 30%
MC-38 [8]
  T/C: 103%
P388 [9]
  IC50: 1100 nM
Rattus norvegicus [10]
  Adrenochrome formation: 2.29 nM min-1 (mg of protein)-1
Rattus norvegicus [11]
  Adrenochrome formation: Inhibited
Rattus norvegicus [12]
  Activity: 100%
MC-38 [13]
  T/C: 107%
P388 [14]
  optimal dose: 0.25 mg/kg
MC-38 [15]
  Toxic deaths: 1
MC-38 [16]
  inhibition in vivo at 0.6 mg/kg: 89%
pBR322 plasmid DNA
  Activity: 22%
MC-38 [17]
  Toxic deaths: 4
HT-29 [18]
  IC50: 100 nM
Rattus norvegicus [19]
  NADPH oxidation (nM min-1 (mg of protein)-1): 10
B16 [20]
  MST: 43
P388 (Mus musculus)
  Activity: 100%
P388 [21]
  IC50: 50 nM
MC-38 [22]
  T/C: 170%
B16 [23]
  ILS: 48%
MC-38 [24]
  Toxic deaths: 1
MC-38 [25]
  Toxic deaths: 0
MC-38 [26]
  inhibition in vivo at 0.15 mg/kg: 30%
HT-29 [27]
  IC50: 900 nM
MC-38 [28]
  inhibition in vivo at 0.3 mg/kg: 67%
MC-38 [29]
  T/C: 134%
MC-38 [30]
  T/C: 100%

## CO[C@@]12[C@H](COC(N)=O)C3=C(C(=O)C(C)=C(N)C3=O)N1C[C@@H]1N[C@@H]12 [MITOMYCIN]
P388 [31]
  optimal dose: 3 mg/kg
P388 [32]
  optimal dose: 3 mg/kg
